From publication PMC2847151 (Neurogenetics, 2009)

Legend:
[1] = test system: SH3 domain of the Src-family kinase Lck (LckSH3); test: Fluorescence titration binding of synthetic MED25 peptides to Lck SH3; settings: AblSH3 vs LckSH3
[2] = test system: Med25 expression; test: Med25 qRT-PCR expression in sciatic nerve of treated Pmp22 transgenic; format: in vivo, rat
Outline: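 Pmp22-transgenic rats received a progestin diet (20 mg/kg), a progesterone-receptor antagonist, or placebo (12, 12 and 8 animals). RNA was Trizol-extracted from sciatic nerve. Med25 was quantified by TaqMan qRT-PCR with unlabelled forward/reverse primers and a 5′-FAM probe, in triplicate, normalised to 18S rRNA run in parallel. Runs were repeated with GAPDH as the internal control.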

[3] = test system: Pmp22 expression; settings: peripheral nerves of Pmp22 transgenic rats; ref [31]; cited from earlier work
[4] = test system: Pmp22 transgenic rats; settings: progesterone antagonist, ref [31]; cited from earlier work
[5] = target: SH3 domain of the Src-family kinase Lck (LckSH3) (Homo sapiens, UniProt P06239); test: Fluorescence titration binding of synthetic MED25 peptides to Lck SH3
Chain of SH3 domain of the Src-family kinase Lck (LckSH3) (Homo sapiens, UniProt P06239) (P06239 61-121 limits assumed): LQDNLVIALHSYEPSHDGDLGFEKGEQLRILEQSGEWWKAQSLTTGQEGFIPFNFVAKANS

[6] = target: SH3 domain of Abl (AblSH3) (Homo sapiens, UniProt P00519); test: Fluorescence titration binding of synthetic MED25 peptides to Abl SH3
Chain of SH3 domain of Abl (AblSH3) (P00519 61-121 limits assumed): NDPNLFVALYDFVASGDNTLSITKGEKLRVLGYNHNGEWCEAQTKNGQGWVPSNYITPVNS

In the case of “Ac-QLPPGPPGAPKPPPAS-NH2 [wild-type MED25, Ac-QLPPGPPGAPKPPPAS-CONH2]”, the “binding affinity Abl SH3 compared with Lck SH3 (specificity)” value [1] is reported as “significantly stronger to Abl than to Lck”.
In the case of `CN(C)c1ccc([C@H]2C[C@]3(C)[C@@H](CC[C@]3(O)CCCO)[C@@H]3CCC4=CC(=O)CCC4=C32)cc1` [onapristone], the “Med25 expression after treatment” value ([2]; Pmp22^++/+ rats, onapristone) is listed as “no significant reducing effect”, the Pmp22 expression [3] is listed as “decreases its expression” and the phenotype [4] is listed as “improvement of the phenotype”.
In the case of `CC(=O)[C@H]1CC[C@H]2[C@@H]3CCC4=CC(=O)CC[C@]4(C)[C@H]3CC[C@]12C` [progesterone], the “Med25 expression after treatment” value ([2]; Pmp22^++/+ male rats, progesterone 20 mg/kg diet) is listed as “further increase of the Med25 expression” and the Pmp22 expression [3] is listed as “increases Pmp22 expression”.
With “Ac-QLPPGPPGVPKPPPAS-NH2 [mutant, Ac-QLPPGPPGVPKPPPAS-CONH2]” the “binding affinity Abl SH3 compared with Lck SH3 (specificity)” value [1] was “very similar affinity”, the Kd [5] was 5.38 ± 1.05 µM and the Kd [6] was 2.91 ± 0.66 µM. The “affinity for Abl SH3, effect of mutation” value ([6]; mutant vs wild-type peptide) was “almost unaltered by the mutation”.
